Source: paper PMC3207488 (Bioorganic & medicinal chemistry, 2011)
Like-named read-outs stand apart in the source and are kept apart here. One block for each compound: values may come before it.

Key:
[1] = test system: TNF-α-induced NFκB activity; assay: NFκB luciferase assay; assay type: cell-based, human; conditions: for inhibition at 50 µM: HEK293, read-out: NFκB % inhib.; for NFκB % inhib.: 50 μM
In short: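 HEK293 line carrying a chromosomally integrated luciferase reporter driven by the NFκB response element. Cells incubated 6 h with TNFα plus test compound, then luciferase activity read. Inhibition expressed as % relative to TNFα-treated control. IC50 from dose-response of five serial dilutions, mean of two experiments.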

aromatase (CYP19) = target: T1, aromatase (CYP19) (Homo sapiens, UniProt P11511); assay: Aromatase assay; assay type: biochemical; conditions: for inhibition at 50 µM: read-out: Aromatase % inhib., 50 μM; for inhibition at 50 µM / Aromatase % inhib.: vs vehicle-treated controls; for Aromatase % inhib.: 50 μM
T1 sequence (P11511 1-503): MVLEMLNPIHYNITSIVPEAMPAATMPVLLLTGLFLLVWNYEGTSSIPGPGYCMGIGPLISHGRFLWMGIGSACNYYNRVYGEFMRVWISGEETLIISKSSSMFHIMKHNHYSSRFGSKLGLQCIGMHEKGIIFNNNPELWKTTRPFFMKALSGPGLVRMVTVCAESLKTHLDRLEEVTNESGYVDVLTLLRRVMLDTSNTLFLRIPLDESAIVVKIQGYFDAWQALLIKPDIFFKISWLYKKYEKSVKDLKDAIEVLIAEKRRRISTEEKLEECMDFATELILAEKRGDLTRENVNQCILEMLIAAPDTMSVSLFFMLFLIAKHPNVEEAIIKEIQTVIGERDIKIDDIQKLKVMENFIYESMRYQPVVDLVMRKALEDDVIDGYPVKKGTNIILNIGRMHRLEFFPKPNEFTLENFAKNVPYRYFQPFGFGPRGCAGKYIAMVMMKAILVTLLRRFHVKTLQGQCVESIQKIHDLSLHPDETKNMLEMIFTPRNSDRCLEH

[2] = test system: Hepa 1c1c7 murine hepatoma cells; assay: Cell survival in the QR1 assay; assay type: cell-based; conditions: for viability at 50 µM: Mus musculus, Hepa-1c1c7, read-out: QR1 % surv.; for QR1 % surv.: 50 μM, cell survival in comparison with vehicle-treated controls
RAW 264.7 cells = assay: Cell survival in the nitrite assay; assay type: cell-based, murine; conditions: for viability at 50 µM: Mus musculus, RAW264.7, 20 h, read-out: Nitrite assay % surv.; for Nitrite assay % surv.: 50 μM, RAW 264.7 cells
In short: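 RAW 264.7 cells held 24 h at 37°C, 5% CO2, then given serially diluted test compound for 15 min. LPS (1 μg/mL) or no LPS added for a further 20 h. Viability assessed by SRB protein staining under the same conditions as the nitrite assay, as % survival versus vehicle-treated controls.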

[3] = test system: quinone reductase 1 (QR1); assay: QR1 induction in cell culture; assay type: cell-based, murine; conditions: 50 μM; Hepa 1c1c7 cells
In short: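 Hepa 1c1c7 murine hepatoma cells. QR1 measured by NADPH-dependent, menadiol-mediated reduction of MTT to blue formazan, with protein determined by crystal violet staining of identical plates. Specific activity given as nmol formazan/mg protein/min. IR is the ratio of treated to DMSO-control specific activity. CD (concentration doubling activity) derived by dose-response for IR >2.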

MCF7 breast cancer cells = assay: SRB assay: MCF7 cell proliferation; assay type: cell-based; conditions: for viability at 50 µM: Homo sapiens, MCF7, 72 h, read-out: SRB assay % surv.; for SRB assay % surv.: MCF7 cells, 72 h
In short: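 MCF7 cells (1 × 10^4 per well) plated with test compound, 72 h at 37°C, 5% CO2. Fixed in 10% TCA for 30 min, stained with 0.4% SRB in 1% acetic acid for 30 min, then washed with 1% acetic acid. Bound dye dissolved in 10 mM Tris (pH 10.0) and A515 read. Survival given as % of vehicle-treated controls.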

[4] = test system: Human embryonic kidney cells 293; assay: Cell survival in the NFκB assay; assay type: cell-based; conditions: for viability at 50 µM: Homo sapiens, HEK293, 6 h, read-out: NFκB % surv.; for NFκB % surv.: 50 μM, 293 cells
[5] = test system: various human cancer cell lines; conditions: natural callophycin A; cited from earlier work
[6] = test system: nitric oxide (NO) production in LPS-stimulated RAW 264.7 murine macrophage cells; assay: Nitrite assay: NO production in LPS-stimulated RAW 264.7 cells; assay type: cell-based

Compound: O=C(O)[C@H]1Cc2c([nH]c3ccccc23)CN1 [Compound 1b, 1,2,3,4-tetrahydro-β-carboline-3-carboxylic acid]
inhibition at 50 µM ([1]; Homo sapiens): -72.5%

inhibition at 50 µM (aromatase (CYP19)): > 50%
Compound: C=CCOC(=O)N1Cc2[nH]c3ccccc3c2C[C@H]1C(=O)OC [Compound 3a, (S)-2-Allyl 3-methyl 3,4-dihydro-1H-pyrido[3,4-b]indole-2,3(9H)-dicarboxylate]

IC50 (aromatase (CYP19)): 64.5 µM
inhibition at 50 µM (aromatase (CYP19)): 41.5%
IC50 ([1]; Homo sapiens, HEK293, read-out: NFκB IC50): 16.2 µM
Compound: COC(=O)[C@@H]1Cc2c([nH]c3ccccc23)CN1C(=O)OCC(C)C [Compound 3b, (S)-2-Isobutyl 3-methyl 3,4-dihydro-1H-pyrido[3,4-b]indole-2,3(9H)-dicarboxylate]
viability at 50 µM [2]: 88.3%
viability at 50 µM (RAW 264.7 cells): 105%
inhibition at 50 µM ([1]; Homo sapiens): 59.8%
QR1 IR (induction ratio) [3]: 1.7
viability at 50 µM (MCF7 breast cancer cells): 76.7%
viability at 50 µM [4]: 95.6%

inhibition at 50 µM (aromatase (CYP19)): > 50%
Compound: COC(=O)[C@@H]1Cc2c([nH]c3ccccc23)CN1C(=O)NC(C)C [Compound 6b, (S)-Methyl 2-(isopropylcarbamoyl)-2,3,4,9-tetrahydro-1H-pyrido[3,4-b]indole-3-carboxylate]

Compound: CC(C)COC(=O)N1Cc2[nH]c3ccccc3c2C[C@H]1C(=O)O [Compound 7b, (S)-2-(Isobutoxycarbonyl)-2,3,4,9-tetrahydro-1H-pyrido[3,4-b]indole-3-carboxylic acid]
viability at 50 µM [2]: 94.2%
IC50 (aromatase (CYP19)): 72 µM
inhibition at 50 µM (aromatase (CYP19)): 40%
viability at 50 µM (RAW 264.7 cells): 137%
inhibition at 50 µM ([1]; Homo sapiens): 42.6%
QR1 IR (induction ratio) [3]: 1.8
viability at 50 µM (MCF7 breast cancer cells): 105%
viability at 50 µM [4]: 138%

inhibition at 50 µM (aromatase (CYP19)): > 50%
Compound: O=C(O)[C@@H]1Cc2c([nH]c3ccccc23)CN1Cc1ccc(O)cc1 [Compound 12a, (S)-Callophycin A]

Compound: O=C(O)C1Cc2c([nH]c3ccccc23)CN1Cc1ccc(O)cc1 (stereo not shown) [callophycin A, Callophycin A]
antiproliferative effects [5]: low micromolar concentrations
inhibition of MCF7 cell proliferation (in words) (MCF7 breast cancer cells; 50 μM): didn’t show the inhibitory activity

Compound: (R)-2-(Isobutoxycarbonyl)-2,3,4,9-tetrahydro-1H-pyrido[3,4-b]indole-3-carboxylic acid [Compound 7d]
QR1 % surv. [2]: 87.5%
Aromatase % inhib. (aromatase (CYP19)): 36.3%
Nitrite assay % inhib. ([6]; 50 μM): 1.5%
Nitrite assay % surv. (RAW 264.7 cells): 134.4%
NFκB % inhib. ([1]; TNFα-treated 293 cells): 46.1%
QR1 IR (induction ratio) [3]: 1.5
SRB assay % surv. (MCF7 breast cancer cells; 50 μM): 97.4%
NFκB % surv. [4]: 264.3%

Aromatase % inhib. (aromatase (CYP19)): 31.7%
NFκB % inhib. ([1]; TNFα-treated 293 cells): 91.6%
IC50 ([1]; read-out: NFκB IC50, TNFα-treated 293 cells): 4.8 µM
Compound: (R)-2-Isobutyl 3-methyl 3,4-dihydro-1H-pyrido[3,4-b]indole-2,3(9H)-dicarboxylate [Compound 3d]
QR1 % surv. [2]: 78.8%
IC50 ([6]; read-out: Nitrite assay IC50): 2.8 µM
Nitrite assay % surv. (RAW 264.7 cells): 92.6%
QR1 IR (induction ratio) [3]: 1.1
SRB assay % surv. (MCF7 breast cancer cells; 50 μM): 72.0%
NFκB % surv. [4]: 112.3%
